In ChEMBL document CHEMBL3632511, “Oxopyrido[2,3-d]pyrimidines as Covalent L858R/T790M Mutant Selective Epidermal Growth Factor Receptor (EGFR) Inhibitors” (ACS Med Chem Lett, 2015):

Columns and labels:
[1] = test system: NCI-H1975; assay: Cytotoxicity against human NCI-H1975 cells harboring EGFR L858R/T790M double mutant assessed as inhibition of cell proliferation after 72 hrs by CellTiter-Glo assay; format: functional, cell-based; settings: NCI-H1975, 72 h
[2] = test system: A-431; assay: Cytotoxicity against human A431 cells expressing wild-type EGFR assessed as inhibition of cell proliferation after 72 hrs by CellTiter-Glo assay; format: cell-based; settings: A-431, 72 h
[3] = Cytotoxicity against human HCC827 cells harboring EGFR 746 to 750 deletion mutant assessed as inhibition of cell proliferation after 72 hrs by CellTiter-Glo assay; format: functional, cell-based; settings: HCC827, 72 h
[4] = test system: Mus musculus; assay: In vivo inhibition of EGFR L858R/T790M double mutant phosphorylation in human NCI-H1975 cells xenografted in athymic nude mouse at 30 mg/kg, po measured at 4 hrs by mesoscale multiplex assay relative to control; format: functional
Procedure, shortened: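 Female athymic nude mice carried matrigel plugs holding 5 x 10⁶ H1975 cells, n = 3 per group. Control or compound given at 30 mg/kg po. Plugs and plasma taken 4 h after dosing. p-EGFR in plug measured by quantitative MSD assay, given as % p-EGFR/PRAS40 vs control.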

[5] = molecular target: T1, Epidermal growth factor receptor (Homo sapiens, UniProt P00533); assay: Binding affinity to wild type EGFR (unknown origin)
[6] = molecular target: T2, Epidermal growth factor receptor (Homo sapiens, UniProt P00533, L858R/T790M); assay: Binding affinity to EGFR T790M/L858R double mutant (unknown origin); format: protein assay
[7] = Selectivity ratio of IC50 for wild type EGFR phosphorylation in human A431 cells to IC50 for EGFR L858R/T790M double mutant phosphorylation in human NCI-H1975 cells; format: ADME, cell-based
[8] = Selectivity ratio of IC50 for human A431 cells expressing wild-type EGFR to IC50 for human HCC827 cells harboring EGFR 746 to 750 deletion mutant; format: ADME, cell-based
[9] = species: Rattus norvegicus; assay: Hepatobiliary toxicity in Sprague-Dawley rat measured for 4 days; format: organism-based; settings: in vivo, 96 h
[10] = Clearance in Sprague-Dawley rat at 1 mg/kg, iv; format: ADME, organism-based; settings: Sprague-Dawley, in vivo
Procedure, shortened: (§1)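 Male Sprague Dawley rats, 3 animals per route; mean values. IV dose 1 mg/kg as a DMSO solution. Oral dose 10 mg/kg, in one of three vehicles by compound: 1% Pluronic F68/2% HPMC/15% HPBCD/82% water–methanesulfonic acid pH 4.5; 20% HPBCD/80% water–methanesulfonic acid pH 4.0; or 1% Pluronic F68/2% HPMC/97% water–methanesulfonic acid pH 4.0.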

[11] = Selectivity ratio of IC50 for human A431 cells expressing wild-type EGFR to IC50 for human NCI-H1975 cells harboring EGFR L858R/T790M double mutant; format: ADME, cell-based
[12] = molecular target: Epidermal growth factor receptor (Homo sapiens, UniProt P00533, 746-750DEL); assay: Inhibition of EGFR 746 to 750 deletion mutant phosphorylation in human HCC827 cells after 60 mins by mesoscale multiplex assay; format: cell-based
[13] = AUC (0 to infinity) in Sprague-Dawley rat at 10 mg/kg, po; format: ADME, organism-based; parameters: dose 10 mg/kg, route oral, time infinity; settings: Sprague-Dawley, in vivo; procedure, shortened: as §1
[14] = Oral bioavailability in Sprague-Dawley rat at 10 mg/kg; format: ADME, organism-based; settings: Sprague-Dawley, in vivo; procedure, shortened: as §1
[15] = molecular target: T2, Epidermal growth factor receptor; assay: Inhibition of EGFR L858R/T790M double mutant phosphorylation in human NCI-H1975 cells after 60 mins by mesoscale multiplex assay; format: cell-based
[16] = Volume of distribution at steady state in Sprague-Dawley rat at 1 mg/kg, iv; format: ADME, organism-based; settings: in vivo, read-out: Vdss; procedure, shortened: as §1
[17] = Selectivity ratio of IC50 for wild type EGFR phosphorylation in human A431 cells to IC50 for EGFR 746 to 750 deletion mutant phosphorylation in human HCC827 cells; format: ADME, cell-based
[18] = molecular target: T1, Epidermal growth factor receptor; assay: Inhibition of wild type EGFR phosphorylation in human A431 cells after 60 mins by mesoscale multiplex assay; format: cell-based, A-431
[19] = Half life in Sprague-Dawley rat at 1 mg/kg, iv; format: ADME, organism-based; settings: in vivo; procedure, shortened: as §1

T2 sequence (P00533 25-1210 T790M/L858R limits assumed): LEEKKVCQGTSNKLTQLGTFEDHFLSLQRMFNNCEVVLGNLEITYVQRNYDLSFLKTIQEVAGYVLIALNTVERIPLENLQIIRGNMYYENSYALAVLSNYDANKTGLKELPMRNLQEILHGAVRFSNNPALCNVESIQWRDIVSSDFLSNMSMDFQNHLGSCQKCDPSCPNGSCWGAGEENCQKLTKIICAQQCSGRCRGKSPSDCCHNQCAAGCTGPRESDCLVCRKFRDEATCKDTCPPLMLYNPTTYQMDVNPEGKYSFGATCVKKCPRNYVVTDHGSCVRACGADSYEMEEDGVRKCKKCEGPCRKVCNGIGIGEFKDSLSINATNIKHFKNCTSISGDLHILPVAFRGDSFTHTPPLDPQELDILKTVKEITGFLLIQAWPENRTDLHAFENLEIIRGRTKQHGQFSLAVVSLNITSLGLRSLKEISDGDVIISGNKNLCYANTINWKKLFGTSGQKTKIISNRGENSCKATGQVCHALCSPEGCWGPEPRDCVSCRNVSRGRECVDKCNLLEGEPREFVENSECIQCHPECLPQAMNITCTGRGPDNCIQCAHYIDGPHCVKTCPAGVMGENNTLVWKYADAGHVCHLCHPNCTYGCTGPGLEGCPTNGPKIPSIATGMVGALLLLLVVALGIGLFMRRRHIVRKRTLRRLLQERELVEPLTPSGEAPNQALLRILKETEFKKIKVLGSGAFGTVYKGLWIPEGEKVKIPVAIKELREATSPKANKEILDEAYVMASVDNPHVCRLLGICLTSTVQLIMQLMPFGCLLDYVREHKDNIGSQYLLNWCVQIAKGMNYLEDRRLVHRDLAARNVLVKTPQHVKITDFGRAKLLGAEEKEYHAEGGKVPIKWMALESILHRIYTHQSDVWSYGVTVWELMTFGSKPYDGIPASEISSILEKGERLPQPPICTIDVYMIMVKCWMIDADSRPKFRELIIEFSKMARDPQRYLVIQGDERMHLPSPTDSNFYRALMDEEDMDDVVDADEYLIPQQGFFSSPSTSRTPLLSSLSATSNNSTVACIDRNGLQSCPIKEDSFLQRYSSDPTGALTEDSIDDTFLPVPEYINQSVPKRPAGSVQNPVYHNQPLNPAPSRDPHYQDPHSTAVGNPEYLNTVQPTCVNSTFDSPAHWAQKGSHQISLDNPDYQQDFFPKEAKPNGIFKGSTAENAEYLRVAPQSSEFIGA
T1 sequence (P00533 whole entry): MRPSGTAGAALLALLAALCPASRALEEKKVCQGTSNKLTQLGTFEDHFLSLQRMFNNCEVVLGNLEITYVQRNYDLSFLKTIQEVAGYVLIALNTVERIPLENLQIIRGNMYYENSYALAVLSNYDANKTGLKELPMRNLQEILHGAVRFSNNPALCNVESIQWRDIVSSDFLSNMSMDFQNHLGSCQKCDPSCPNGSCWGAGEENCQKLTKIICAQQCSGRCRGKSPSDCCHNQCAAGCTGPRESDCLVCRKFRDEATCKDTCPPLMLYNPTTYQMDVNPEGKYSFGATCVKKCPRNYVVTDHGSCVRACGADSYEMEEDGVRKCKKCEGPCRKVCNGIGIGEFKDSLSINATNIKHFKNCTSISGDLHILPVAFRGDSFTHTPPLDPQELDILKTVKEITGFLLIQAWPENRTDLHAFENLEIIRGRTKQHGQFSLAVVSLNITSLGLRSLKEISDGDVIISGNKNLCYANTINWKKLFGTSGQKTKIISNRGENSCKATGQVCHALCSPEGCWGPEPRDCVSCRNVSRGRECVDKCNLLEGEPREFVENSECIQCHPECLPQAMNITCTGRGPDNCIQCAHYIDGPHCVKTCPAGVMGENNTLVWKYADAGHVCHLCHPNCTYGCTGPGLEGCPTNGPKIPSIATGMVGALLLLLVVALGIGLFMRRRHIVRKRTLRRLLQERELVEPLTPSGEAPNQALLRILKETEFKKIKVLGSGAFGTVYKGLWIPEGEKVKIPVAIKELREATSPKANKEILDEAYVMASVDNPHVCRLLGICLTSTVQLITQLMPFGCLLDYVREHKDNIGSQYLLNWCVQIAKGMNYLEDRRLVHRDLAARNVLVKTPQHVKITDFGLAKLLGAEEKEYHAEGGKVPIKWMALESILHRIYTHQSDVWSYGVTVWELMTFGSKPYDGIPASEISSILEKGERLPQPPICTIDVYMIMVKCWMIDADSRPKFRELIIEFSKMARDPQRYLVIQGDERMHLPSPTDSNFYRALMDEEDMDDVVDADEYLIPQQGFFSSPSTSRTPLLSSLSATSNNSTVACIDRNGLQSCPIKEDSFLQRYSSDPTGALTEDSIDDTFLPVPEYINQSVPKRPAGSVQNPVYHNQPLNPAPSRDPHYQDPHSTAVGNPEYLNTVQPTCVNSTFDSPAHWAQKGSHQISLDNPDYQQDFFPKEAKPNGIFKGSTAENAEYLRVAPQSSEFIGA
Chain of Epidermal growth factor receptor (Homo sapiens, UniProt P00533, 746-750DEL) (P00533 whole entry, looked up, stated change not applied): as the sequence (P00533 whole entry) above

Compound	IC50 [1] [nM]	IC50 [2] [nM]	IC50 [3] [nM]	inhibition in vivo at 30 mg/kg [4] [%]	also measured
C=CC(=O)Nc1cccc(-n2c(=O)c(Cc3ccccc3)cc3cnc(Nc4ccc(N5CCN(C)CC5)cc4OC)nc32)c1	4	250	18		
C=CC(=O)Nc1cccc(-n2c(=O)cc(C)c3cnc(Nc4ccc(N5CCN(C)CC5)cc4)nc32)c1	4	> 3000	7	5	
C=CC(=O)Nc1cccc(-n2c(=O)c(OC)c(C)c3cnc(Nc4ccc(N5CCN(C)CC5)cc4OC)nc32)c1	10	1390	41		
C=CC(=O)Nc1cccc(-n2c3nc(Nc4ccc(N5CCC(N(C)C)CC5)cc4OC)ncc3c(=O)n3ccnc23)c1					Kd [5]: 310 nM; Kd [6]: 2.6 nM
C=CC(=O)Nc1cccc(-n2c(=O)cc(C)c3cnc(Nc4ccc(N5CCN(C)CC5)cc4OC)nc32)c1	4	1200	12	90	Ratio IC50 [7]: 100; Ratio IC50 [8]: > 100; Activity [9]: Toxic; clearance [10]: 177 mL/min/kg; Ratio IC50 [11]: > 100; IC50 [12]: 12 nM; AUC(0-inf) [13]: 0.18 µM·h; bioavailability [14]: 9.5%; IC50 [15]: 4 nM; Vd [16]: 7.8 L/kg; Ratio IC50 [17]: 100; IC50 [18]: 386 nM; half-life [19]: 3 h
C=CC(=O)Nc1cccc(-n2c(=O)cc(C)c3cnc(Nc4ccc(C5CCN(C)CC5)cc4OC)nc32)c1	4		33		
